# Test results taken from ChEMBL document CHEMBL4033696, “Repurposing of Proton Pump Inhibitors as first identified small molecule inhibitors of endo-β-N-acetylglucosaminidase (ENGase) for the treatment of NGLY1 deficiency, a rare genetic disease” (Bioorg Med Chem Lett, 2017).
# The source made the active and inactive calls. The rule behind the calls is not given here. Residues, ends and D or L forms follow the SMILES beside them. *: point of attachment. Cbz = O=C(OCc1ccccc1)*
# Biological target: T1, Cytosolic endo-beta-N-acetylglucosaminidase (Homo sapiens) (UniProt Q8NFI3)
# T1 sequence (whole entry): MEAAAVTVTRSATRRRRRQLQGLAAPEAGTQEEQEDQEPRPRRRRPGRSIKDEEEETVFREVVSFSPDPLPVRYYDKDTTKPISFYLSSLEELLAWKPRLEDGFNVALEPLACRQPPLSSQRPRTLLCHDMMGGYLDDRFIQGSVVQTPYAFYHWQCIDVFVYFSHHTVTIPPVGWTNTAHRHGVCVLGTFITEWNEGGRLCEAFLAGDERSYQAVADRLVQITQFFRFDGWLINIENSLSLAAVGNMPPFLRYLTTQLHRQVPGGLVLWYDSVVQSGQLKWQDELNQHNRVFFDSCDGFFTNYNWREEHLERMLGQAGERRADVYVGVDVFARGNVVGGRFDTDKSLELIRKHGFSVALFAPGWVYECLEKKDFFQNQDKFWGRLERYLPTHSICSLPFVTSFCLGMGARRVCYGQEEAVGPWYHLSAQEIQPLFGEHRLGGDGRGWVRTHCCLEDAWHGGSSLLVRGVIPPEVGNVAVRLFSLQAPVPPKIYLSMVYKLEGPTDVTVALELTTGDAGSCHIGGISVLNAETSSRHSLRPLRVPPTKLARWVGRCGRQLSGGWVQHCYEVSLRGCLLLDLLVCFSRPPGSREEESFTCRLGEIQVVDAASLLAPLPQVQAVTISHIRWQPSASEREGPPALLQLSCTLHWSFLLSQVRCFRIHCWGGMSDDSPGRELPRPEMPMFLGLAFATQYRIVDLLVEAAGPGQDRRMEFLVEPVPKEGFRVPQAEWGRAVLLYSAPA
# Experiment: (§1) Inhibition of recombinant human C-MYC/DDK-tagged ENGase expressed in HEK293T cells using heat inactivated bovine ribonuclease B as substrate pretreated for 15 mins followed by substrate addition after 90 mins by SDS-PAGE analysis
# Settings: HEK-293T
# Summary of the method: (§2)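 Electrophoretic mobility shift assay: recombinant human ENGase with ribonuclease B and inhibitor at various concentrations, heat-inactivated, run on 12% SDS-PAGE, Coomassie R-250 staining, band densitometry. IC50 came either from 8-dose curves in three independent experiments or was estimated from four concentrations in two independent experiments.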
row,SMILES,inhibition
1,COc1ccnc(C[S+]([O-])c2nc3cc(OC(F)F)ccc3[nH]2)c1OC (stereo not given),inactive
2,COc1ccc2[nH]c([S@@+]([O-])Cc3ncc(C)c(OC)c3C)nc2c1,inactive

# Biological target: T2, Cytosolic endo-beta-N-acetylglucosaminidase (Homo sapiens, UniProt Q8NFI3)
# T2 sequence (Q8NFI3 whole entry): T1 sequence (whole entry)
# Experiment: as §1
# Parameters: species or system HEK-293T
# Settings: not given
# Summary of the method: as §2
row,SMILES,IC50
1,COc1ccc2[nH]c([S+]([O-])Cc3ncc(C)c(OC)c3C)nc2c1 (stereo not given) [OMEPRAZOLE],25 µM
2,COc1ccc2[nH]c([S+]([O-])Cc3ncc(C)c(OC)c3C)nc2n1 (stereo not given) [TENATOPRAZOLE],20 µM
3,Cc1c(OCC(F)(F)F)ccnc1C[S@@+]([O-])c1nc2ccccc2[nH]1 [DEXLANSOPRAZOLE],25 µM
4,Cc1c(OCC(F)(F)F)ccnc1C[S+]([O-])c1nc2ccccc2[nH]1 (stereo not given) [LANSOPRAZOLE],24.4 µM
5,COCCCOc1ccnc(C[S+]([O-])c2nc3ccccc3[nH]2)c1C (stereo not given) [RABEPRAZOLE],4.47 µM

# Biological target: T1, Cytosolic endo-beta-N-acetylglucosaminidase (Homo sapiens)
# Experiment: Inhibition of recombinant human C-MYC/DDK-tagged ENGase expressed in HEK293T cells at 100 uM using heat inactivated bovine ribonuclease B as substrate pretreated for 15 mins followed by substrate addition after 90 mins by SDS-PAGE analysis
# Settings: HEK-293T
# Summary of the method: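 Recombinant human ENGase incubated with ribonuclease B substrate and test compound at 100 μM as a single-concentration screen. Reactions were then heat-inactivated and resolved on 12% SDS-PAGE as an electrophoretic mobility shift assay. Bands were stained with Coomassie blue R-250 and quantified by densitometry.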
row,SMILES,inhibition
1,CC(=O)Nc1nnc(S(N)(=O)=O)s1,inactive
2,CCNC1=N[C@H]2[C@H](O)[C@@H](O)[C@H](CO)O[C@H]2S1,inactive
3,Clc1cccc(Cl)c1NC1=NCCN1,inactive
4,CC(C)C[C@H](NC(=O)CNC(=O)c1cc(Cl)ccc1Cl)B(O)O,inactive
5,CNCC[C@@H](Oc1ccccc1C)c1ccccc1,inactive
6,CN1CCc2nc(C(=O)N[C@@H]3C[C@@H](C(=O)N(C)C)CC[C@@H]3NC(=O)C(=O)Nc3ccc(Cl)cn3)sc2C1,inactive
7,CC(C)C[C@@H](C=O)NC(=O)[C@H](CC(C)C)NC(=O)[C@H](CC(C)C)NC(=O)OCc1ccccc1 (Cbz-Leu-Leu-Leu-aldehyde),inactive
8,N=C(N)NC(=O)Cc1c(Cl)cccc1Cl,inactive
